Results reported in ChEMBL document CHEMBL3112403, “Design, synthesis and evaluation of second generation MurF inhibitors based on a cyanothiophene scaffold” (Eur J Med Chem, 2014).

Tests used:
[1] = Inhibition of Escherichia coli MurF ligase using D-Ala-D-Ala as substrate after 15 mins by malachite green assay
Outline: (§1)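 After 15 min at 37 °C, Biomol reagent was added and phosphate read at 650 nm, in duplicate. RA was taken relative to a 5% DMSO control. IC50 was taken as the concentration giving 50% RA, from seven concentrations.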

[2] = target: T1, UDP-N-acetylmuramoyl-tripeptide--D-alanyl-D-alanine ligase (Streptococcus pneumoniae, UniProt Q9ZHC3); assay: Inhibition of Streptococcus pneumoniae MurF ligase using D-Ala-D-Ala as substrate after 15 mins by malachite green assay
T1 sequence (Q9ZHC3 whole entry): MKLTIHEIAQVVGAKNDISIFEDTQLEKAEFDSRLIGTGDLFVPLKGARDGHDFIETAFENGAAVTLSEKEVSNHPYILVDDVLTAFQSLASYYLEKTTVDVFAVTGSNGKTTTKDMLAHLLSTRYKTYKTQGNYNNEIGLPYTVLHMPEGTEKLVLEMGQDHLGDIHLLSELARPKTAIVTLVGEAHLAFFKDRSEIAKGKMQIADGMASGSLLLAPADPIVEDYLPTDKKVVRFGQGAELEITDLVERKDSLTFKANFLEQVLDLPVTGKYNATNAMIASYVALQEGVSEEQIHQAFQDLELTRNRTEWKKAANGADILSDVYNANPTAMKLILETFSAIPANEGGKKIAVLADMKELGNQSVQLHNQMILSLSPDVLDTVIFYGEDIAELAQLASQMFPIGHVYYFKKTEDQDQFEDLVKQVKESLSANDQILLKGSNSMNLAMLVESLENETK
Outline: (§2)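 Purified S. pneumoniae MurF in 50 mM Hepes pH 8.0 with 50 mM MgCl2, 0.005% Triton X-114, 100 µM D-Ala-D-Ala, 50 µM UMtri-L-Lys and 250 µM ATP, with 5% DMSO final. After 15 min at 37 °C, Biomol reagent was added and absorbance read at 650 nm, in duplicate. RA was taken against a 5% DMSO control. IC50 was the 50% RA point from seven concentrations.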

Escherichia coli [3] = assay: Antibacterial activity against Escherichia coli ES100 harboring tolC deletion mutant assessed as growth inhibition by broth microdilution method; format: functional
Outline: (§3)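 MIC by broth microdilution in Mueller-Hinton broth following CLSI guidelines. ES100 is the tolC derivative of AB734, and SM1411 is the acrAB derivative of 1411; both are efflux-deficient E. coli strains. Growth inhibition was read as the minimum inhibitory concentration.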

Escherichia coli [4] = assay: Antibacterial activity against Escherichia coli AB734 assessed as growth inhibition by broth microdilution method in presence of polymyxin B nonapeptide; format: functional
Outline: (§4)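 Broth microdilution MIC in Mueller-Hinton broth per CLSI, run with 4 µg/mL polymyxin B nonapeptide to permeabilize the outer membrane.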

Escherichia coli [5] = assay: Inhibition of […] MurF ligase using D-Ala-D-Ala as substrate assessed as residual activity at 250 uM after 15 mins by malachite green assay; outline: as §1
Escherichia coli [6] = assay: Antibacterial activity against Escherichia coli 1411 assessed as growth inhibition by broth microdilution method; format: functional
Outline: (§5)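 MICs by broth microdilution in Mueller-Hinton broth following CLSI guidelines.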

Escherichia coli [7] = assay: Antibacterial activity against Escherichia coli AB734 assessed as growth inhibition by broth microdilution method; format: functional; outline: as §5
Staphylococcus aureus = assay: Antibacterial activity against Staphylococcus aureus SH1000 assessed as growth inhibition by broth microdilution method; format: functional; outline: as §5
[8] = target: T2, UDP-N-acetylmuramoyl-tripeptide--D-alanyl-D-alanine ligase (Streptococcus pneumoniae) (UniProt Q9ZHC3); assay: Inhibition of Streptococcus pneumoniae MurF ligase using D-Ala-D-Ala as substrate assessed as residual activity at 250 uM after 15 mins by malachite green assay; outline: as §2
T2 sequence (whole entry): T1 sequence (Q9ZHC3 whole entry)

Escherichia coli [9] = assay: Antibacterial activity against Escherichia coli SM1411 harboring acrAB deletion mutant assessed as growth inhibition by broth microdilution method; format: functional; outline: as §3
Escherichia coli [10] = assay: Antibacterial activity against Escherichia coli 1411 assessed as growth inhibition by broth microdilution method in presence of polymyxin B nonapeptide; format: functional; outline: as §4

SMILES | IC50 [1] | IC50 [2] | MIC (Escherichia coli [3]) | MIC (Escherichia coli [4]) | Activity (Escherichia coli [5]) | MIC (Escherichia coli [6]) | MIC (Escherichia coli [7]) | MIC (Staphylococcus aureus) | Activity [8] | MIC (Escherichia coli [9]) | MIC (Escherichia coli [10])
N#Cc1c(NC(=O)c2cccc(OCn3cc(Cl)cn3)c2)sc2c1CCC2 | 56 µM | 126 µM | – | – | – | – | – | – | – | – | –
N#Cc1c(NC(=O)c2cc(OCCN)ccc2Cl)sc2c1CCNC2 | – | – | > 256 µg/mL | > 256 µg/mL | 65% | > 256 µg/mL | > 256 µg/mL | > 256 µg/mL | 85% | > 256 µg/mL | > 256 µg/mL
Cl.N#Cc1c(NC(=O)c2cc(S(=O)(=O)NCCN)c(Cl)cc2Cl)sc2c1CCCC2 | 418 µM | 219 µM | 64 µg/mL | 128 µg/mL | – | > 256 µg/mL | > 256 µg/mL | > 256 µg/mL | – | 128 µg/mL | 128 µg/mL
Cl.N#Cc1c(NC(=O)c2cc(OCCNC(=N)N)ccc2Cl)sc2c1CCN(Cc1cccc(O)c1)C2 | 143 µM | 117 µM | 32 µg/mL | 64 µg/mL | – | 128 µg/mL | 128 µg/mL | 32 µg/mL | – | 64 µg/mL | 64 µg/mL
N#Cc1c(NC(=O)c2cc(OCCNC(=O)C(F)(F)F)ccc2Cl)sc2c1CCN(Cc1ccccc1)C2 | – | 172 µM | > 256 µg/mL | > 256 µg/mL | 46% | > 256 µg/mL | > 256 µg/mL | > 256 µg/mL | – | > 256 µg/mL | > 256 µg/mL
COc1ccc(CN2CCc3c(sc(NC(=O)c4cc(OCCNC(=O)C(F)(F)F)ccc4Cl)c3C#N)C2)cc1 | – | 154 µM | > 256 µg/mL | > 256 µg/mL | 81% | > 256 µg/mL | > 256 µg/mL | > 256 µg/mL | – | > 256 µg/mL | > 256 µg/mL
N#Cc1c(NC(=O)c2cccc(OCCCN)c2)sc2c1CCCC2 | – | – | – | – | 75% | – | – | – | 53% | – | –
N#Cc1ccc(CN2CCc3c(sc(NC(=O)c4cc(OCCNC(=O)C(F)(F)F)ccc4Cl)c3C#N)C2)cc1 | – | – | > 256 µg/mL | > 256 µg/mL | 45% | > 256 µg/mL | > 256 µg/mL | > 256 µg/mL | 55% | > 256 µg/mL | > 256 µg/mL
CC(C)(C)OC(=O)N1CCc2c(sc(NC(=O)c3cc(OCCNC(=O)C(F)(F)F)ccc3Cl)c2C#N)C1 | – | – | > 256 µg/mL | > 256 µg/mL | 102% | > 256 µg/mL | > 256 µg/mL | > 256 µg/mL | 96% | > 256 µg/mL | > 256 µg/mL
N#Cc1c(NC(=O)c2cc(OCCNC(=O)C(F)(F)F)ccc2Cl)sc2c1CCN(Cc1cccc(O)c1)C2 | – | – | > 256 µg/mL | > 256 µg/mL | 56% | > 256 µg/mL | > 256 µg/mL | > 256 µg/mL | 71% | > 256 µg/mL | > 256 µg/mL
CC(=O)Oc1ccc(C2CCc3c(sc(NC(=O)c4cc(OCCNC(=O)C(F)(F)F)ccc4Cl)c3C#N)C2)cc1 (centres undefined) | – | – | – | – | 101% | – | – | – | 98% | – | –
N#Cc1ccc(CN2CCc3c(sc(NC(=O)c4cc(OCCN)ccc4Cl)c3C#N)C2)cc1 | 76 µM | 107 µM | 32 µg/mL | 64 µg/mL | – | < 256 µg/mL | < 256 µg/mL | 128 µg/mL | – | 64 µg/mL | 64 µg/mL
N#Cc1c(NC(=O)c2cc(OCCN)ccc2Cl)sc2c1CCN(Cc1ccccc1)C2 | 84 µM | 51 µM | 16 µg/mL | 32 µg/mL | – | 64 µg/mL | 64 µg/mL | 64 µg/mL | – | 32 µg/mL | 32 µg/mL
COC(=O)c1ccc(CN2CCc3c(sc(NC(=O)c4cc(OCCN)ccc4Cl)c3C#N)C2)cc1 | 88 µM | 109 µM | 32 µg/mL | 64 µg/mL | – | > 256 µg/mL | > 256 µg/mL | 128 µg/mL | – | 64 µg/mL | 64 µg/mL
Cl.N#Cc1c(NC(=O)c2cc(OCCNC(=N)N)ccc2Cl)sc2c1CCCC2 | 56 µM | 75 µM | 8 µg/mL | 8 µg/mL | – | 16 µg/mL | 16 µg/mL | 64 µg/mL | – | 8 µg/mL | 8 µg/mL
N#Cc1c(NC(=O)c2cc(OCCN)ccc2Cl)sc2c1CCN(Cc1ccc(-n3cnnn3)cc1)C2 | 83 µM | 454 µM | > 256 µg/mL | > 256 µg/mL | – | > 256 µg/mL | > 256 µg/mL | > 256 µg/mL | – | > 256 µg/mL | > 256 µg/mL
COc1ccc(CN2CCc3c(sc(NC(=O)c4cc(OCCNC(=N)N)ccc4Cl)c3C#N)C2)cc1.Cl | 78 µM | 61 µM | 8 µg/mL | 32 µg/mL | – | 32 µg/mL | 32 µg/mL | 32 µg/mL | – | 32 µg/mL | 32 µg/mL
Cl.N#Cc1c(NC(=O)c2cc(OCCN)ccc2Cl)sc2c1CCCC2 | 208 µM | 170 µM | 32 µg/mL | 32 µg/mL | – | 128 µg/mL | 128 µg/mL | 128 µg/mL | – | 32 µg/mL | 32 µg/mL
N#Cc1c(NC(=O)c2cc(OCCNC(=O)C(F)(F)F)ccc2Cl)sc2c1CCN(Cc1ccc(-n3cnnn3)cc1)C2 | 152 µM | 103 µM | 64 µg/mL | > 256 µg/mL | – | > 256 µg/mL | > 256 µg/mL | > 256 µg/mL | – | > 256 µg/mL | > 256 µg/mL
Cl.N#Cc1c(NC(=O)c2cccc(OCCNC(=N)N)c2)sc2c1CCCC2 | 258 µM | 167 µM | 16 µg/mL | > 256 µg/mL | – | 64 µg/mL | 64 µg/mL | 64 µg/mL | – | 16 µg/mL | 64 µg/mL
Cl.N#Cc1c(NC(=O)c2cc(OCCCNC(=N)N)ccc2Cl)sc2c1CCCC2 | 102 µM | 78 µM | 8 µg/mL | 32 µg/mL | – | 32 µg/mL | 32 µg/mL | > 256 µg/mL | – | 16 µg/mL | 32 µg/mL
N#Cc1c(NC(=O)c2cc(OCCN)ccc2Cl)sc2c1CCN(Cc1ccc(C(=O)O)cc1)C2 | 336 µM | 663 µM | > 256 µg/mL | > 256 µg/mL | – | > 256 µg/mL | > 256 µg/mL | > 256 µg/mL | – | > 256 µg/mL | > 256 µg/mL
Cl.N#Cc1c(NC(=O)c2cc(OCCNC(=N)N)ccc2Cl)sc2c1CCN(Cc1ccc(O)cc1)C2 | 25 µM | 20 µM | 4 µg/mL | 16 µg/mL | – | 64 µg/mL | 64 µg/mL | 4 µg/mL | – | 16 µg/mL | 16 µg/mL
N#Cc1c(NC(=O)c2cc(OCCCN)ccc2Cl)sc2c1CCCC2 | 272 µM | 128 µM | 32 µg/mL | 32 µg/mL | – | 64 µg/mL | 64 µg/mL | 128 µg/mL | – | 32 µg/mL | 32 µg/mL
N#Cc1c(NC(=O)c2cc(OCC(N)=O)ccc2Cl)sc2c1CCCC2 | – | – | – | – | 74% | – | – | – | 87% | – | –
COC(=O)c1ccc(CN2CCc3c(sc(NC(=O)c4cc(OCCNC(=O)C(F)(F)F)ccc4Cl)c3C#N)C2)cc1 | 255 µM | – | > 256 µg/mL | > 256 µg/mL | – | > 256 µg/mL | > 256 µg/mL | > 256 µg/mL | 55% | > 256 µg/mL | > 256 µg/mL
N#Cc1c(NC(=O)c2cc(OCCN)ccc2Cl)sc2c1CCN(Cc1cccc(O)c1)C2 | 150 µM | 119 µM | 64 µg/mL | 64 µg/mL | – | 128 µg/mL | 128 µg/mL | > 256 µg/mL | – | 64 µg/mL | 64 µg/mL
N#Cc1c(NC(=O)c2cc(OCCN)ccc2Cl)sc2c1CCC(c1ccc(O)cc1)C2 (centres undefined) | 81 µM | 58 µM | 8 µg/mL | 16 µg/mL | – | > 256 µg/mL | > 256 µg/mL | > 256 µg/mL | – | 32 µg/mL | 16 µg/mL
